Results published in ChEMBL document CHEMBL5058577, “EUbOPEN Chemogenomics Library 2 (Multiplex)” (2022).

System: Fibroblast
Assay: Multiplex assay against human fibroblast
Type: toxicity, cell-based
Procedure, shortened: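 Compound was added to live cells that had been stained at seeding with Hoechst33342, BioTracker Green Microtubule Cytoskeleton Dye, MitoTracker Red and Annexin V Alexa Fluor 680, and imaging followed on a CQ1 microscope at 37°C and 5% CO2. CellPathfinder machine-learning gating divided cells into Hoechst high-intensity objects or normal cells, normal cells into healthy, pyknosed or fragmented nuclei, and pyknosed cells into mitotic or apoptotic. Tubulin, mitochondrial-mass and membrane-permeability phenotypes are per cents of healthy-nucleus cells.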

[1] = 12 h, 1 µM, compound concentration 1 uM, replicate 1
[2] = 12 h, 1 µM, compound concentration 1 uM, replicate 2
[3] = 12 h, 10 µM, compound concentration 10 uM, replicate 1
[4] = 12 h, 10 µM, compound concentration 10 uM, replicate 2
[5] = 24 h, 1 µM, compound concentration 1 uM, replicate 1
[6] = 24 h, 1 µM, compound concentration 1 uM, replicate 2
[7] = 24 h, 10 µM, compound concentration 10 uM, replicate 1
[8] = 24 h, 10 µM, compound concentration 10 uM, replicate 2
[9] = 48 h, 1 µM, compound concentration 1 uM, replicate 1
[10] = 48 h, 1 µM, compound concentration 1 uM, replicate 2
[11] = 48 h, 10 µM, compound concentration 10 uM, replicate 1
[12] = 48 h, 10 µM, compound concentration 10 uM, replicate 2

SMILES: C[C@H](NC(=O)CNC(=O)c1cccc(Cl)c1)c1ccccc1
- Population Apoptotic (%) [1]: 50%
- Population Fragmented Nuclei (%) [1]: 18%
- Population Healthy Nuclei (%) [1]: 71%
- Population Hoechst High Intensity Objects (%) [1]: 0%
- Population Membrane Permeable-Phenotype (%) [1]: 0%
- Population Mitochondria Different-Phenotype (%) [1]: 4%
- Population Mitotic Cells (%) [1]: 50%
- Population Normal (%) [1]: 100%
- Population Pyknosed Nuclei (%) [1]: 10%
- Population Tubulin-Different-Phenotype (%) [1]: 17%
- Total Cell Count [1]: 94
- Population Apoptotic (%) [2]: 44%
- Population Fragmented Nuclei (%) [2]: 28%
- Population Healthy Nuclei (%) [2]: 53%
- Population Hoechst High Intensity Objects (%) [2]: 3%
- Population Membrane Permeable-Phenotype (%) [2]: 6%
- Population Mitochondria Different-Phenotype (%) [2]: 2%
- Population Mitotic Cells (%) [2]: 56%
- Population Normal (%) [2]: 96%
- Population Pyknosed Nuclei (%) [2]: 18%
- Population Tubulin-Different-Phenotype (%) [2]: 41%
- Total Cell Count [2]: 140
- Population Apoptotic (%) [3]: 48%
- Population Fragmented Nuclei (%) [3]: 15%
- Population Healthy Nuclei (%) [3]: 58%
- Population Hoechst High Intensity Objects (%) [3]: 2%
- Population Membrane Permeable-Phenotype (%) [3]: 0%
- Population Mitochondria Different-Phenotype (%) [3]: 8%
- Population Mitotic Cells (%) [3]: 51%
- Population Normal (%) [3]: 97%
- Population Pyknosed Nuclei (%) [3]: 26%
- Population Tubulin-Different-Phenotype (%) [3]: 35%
- Total Cell Count [3]: 106
- Population Apoptotic (%) [4]: 43%
- Population Fragmented Nuclei (%) [4]: 31%
- Population Healthy Nuclei (%) [4]: 43%
- Population Hoechst High Intensity Objects (%) [4]: 1%
- Population Membrane Permeable-Phenotype (%) [4]: 13%
- Population Mitochondria Different-Phenotype (%) [4]: 3%
- Population Mitotic Cells (%) [4]: 56%
- Population Normal (%) [4]: 98%
- Population Pyknosed Nuclei (%) [4]: 24%
- Population Tubulin-Different-Phenotype (%) [4]: 54%
- Total Cell Count [4]: 124
- Population Apoptotic (%) [5]: 43%
- Population Fragmented Nuclei (%) [5]: 17%
- Population Healthy Nuclei (%) [5]: 65%
- Population Hoechst High Intensity Objects (%) [5]: 1%
- Population Membrane Permeable-Phenotype (%) [5]: 1%
- Population Mitochondria Different-Phenotype (%) [5]: 3%
- Population Mitotic Cells (%) [5]: 56%
- Population Normal (%) [5]: 98%
- Population Pyknosed Nuclei (%) [5]: 17%
- Population Tubulin-Different-Phenotype (%) [5]: 25%
- Total Cell Count [5]: 93
- Population Apoptotic (%) [6]: 33%
- Population Fragmented Nuclei (%) [6]: 30%
- Population Healthy Nuclei (%) [6]: 50%
- Population Hoechst High Intensity Objects (%) [6]: 3%
- Population Membrane Permeable-Phenotype (%) [6]: 8%
- Population Mitochondria Different-Phenotype (%) [6]: 4%
- Population Mitotic Cells (%) [6]: 66%
- Population Normal (%) [6]: 96%
- Population Pyknosed Nuclei (%) [6]: 19%
- Population Tubulin-Different-Phenotype (%) [6]: 42%
- Total Cell Count [6]: 145
- Population Apoptotic (%) [7]: 52%
- Population Fragmented Nuclei (%) [7]: 14%
- Population Healthy Nuclei (%) [7]: 61%
- Population Hoechst High Intensity Objects (%) [7]: 2%
- Population Membrane Permeable-Phenotype (%) [7]: 1%
- Population Mitochondria Different-Phenotype (%) [7]: 3%
- Population Mitotic Cells (%) [7]: 48%
- Population Normal (%) [7]: 97%
- Population Pyknosed Nuclei (%) [7]: 24%
- Population Tubulin-Different-Phenotype (%) [7]: 45%
- Total Cell Count [7]: 107
- Population Apoptotic (%) [8]: 56%
- Population Fragmented Nuclei (%) [8]: 33%
- Population Healthy Nuclei (%) [8]: 45%
- Population Hoechst High Intensity Objects (%) [8]: 5%
- Population Membrane Permeable-Phenotype (%) [8]: 5%
- Population Mitochondria Different-Phenotype (%) [8]: 7%
- Population Mitotic Cells (%) [8]: 43%
- Population Normal (%) [8]: 94%
- Population Pyknosed Nuclei (%) [8]: 20%
- Population Tubulin-Different-Phenotype (%) [8]: 64%
- Total Cell Count [8]: 118
- Population Apoptotic (%) [9]: 33%
- Population Fragmented Nuclei (%) [9]: 20%
- Population Healthy Nuclei (%) [9]: 67%
- Population Hoechst High Intensity Objects (%) [9]: 1%
- Population Membrane Permeable-Phenotype (%) [9]: 0%
- Population Mitochondria Different-Phenotype (%) [9]: 0%
- Population Mitotic Cells (%) [9]: 66%
- Population Normal (%) [9]: 98%
- Population Pyknosed Nuclei (%) [9]: 12%
- Population Tubulin-Different-Phenotype (%) [9]: 26%
- Total Cell Count [9]: 95
- Population Apoptotic (%) [10]: 40%
- Population Fragmented Nuclei (%) [10]: 29%
- Population Healthy Nuclei (%) [10]: 52%
- Population Hoechst High Intensity Objects (%) [10]: 3%
- Population Membrane Permeable-Phenotype (%) [10]: 4%
- Population Mitochondria Different-Phenotype (%) [10]: 2%
- Population Mitotic Cells (%) [10]: 60%
- Population Normal (%) [10]: 96%
- Population Pyknosed Nuclei (%) [10]: 17%
- Population Tubulin-Different-Phenotype (%) [10]: 44%
- Total Cell Count [10]: 147
- Population Apoptotic (%) [11]: 68%
- Population Fragmented Nuclei (%) [11]: 15%
- Population Healthy Nuclei (%) [11]: 56%
- Population Hoechst High Intensity Objects (%) [11]: 7%
- Population Membrane Permeable-Phenotype (%) [11]: 1%
- Population Mitochondria Different-Phenotype (%) [11]: 15%
- Population Mitotic Cells (%) [11]: 31%
- Population Normal (%) [11]: 92%
- Population Pyknosed Nuclei (%) [11]: 27%
- Population Tubulin-Different-Phenotype (%) [11]: 50%
- Total Cell Count [11]: 112
- Population Apoptotic (%) [12]: 69%
- Population Fragmented Nuclei (%) [12]: 38%
- Population Healthy Nuclei (%) [12]: 50%
- Population Hoechst High Intensity Objects (%) [12]: 4%
- Population Membrane Permeable-Phenotype (%) [12]: 6%
- Population Mitochondria Different-Phenotype (%) [12]: 5%
- Population Mitotic Cells (%) [12]: 30%
- Population Normal (%) [12]: 95%
- Population Pyknosed Nuclei (%) [12]: 11%
- Population Tubulin-Different-Phenotype (%) [12]: 67%
- Total Cell Count [12]: 121
